High-throughput results deposited in PubChem BioAssay by several laboratories.
WT yeast gro inh – growth inhibition of WT strain, primary screen, mitochondrial fusion inhibitor project, WT and mutant strains, chemical genetic; mitochondrial fusion phenotypic screen; inhibition, % at 10 µM; 2.1% of 190,000 active; in the data active = inhibition above about 58%; tested in S. cerevisiae
L major viab – Leishmania major promastigote growth inhibition, primary screen. Leishmania major promastigotes, resazurin fluorescence viability. inhibition, % at 10 µM. 9% of 200,000 active. AID 1063, 2008;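 note: promastigotes grown with compound for 44 hours at 28 °C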
Diaphorase inh – diaphorase inhibitors and chemical oxidizers, primary screen, counter-screen for diaphorase-coupled primary assays, biochemical, uHTS, resorufin fluorescence; inhibition, % at 20 µM; diaphorase resazurin-to-resorufin fluorescence, NADH, 16 min; bacterial (C. kluyveri) enzyme, not human; 0.69% of 190,000 active;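 active = primary screen inhibition at 20 µM above a set limit, cut at about 50% in these data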
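Assay system: diaphorase enzyme from Clostridium kluyveri; Input: enzyme working solution with 0.14 U/mL diaphorase; Timing: 16 min at room temperature; Technique: resorufin fluorescence, excitation 544 nm, emission 590 nm; Benchmarks: positive control minus NADH, DMSO neutral control.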
G6PDH CS – L. mesenteroides G6PDH inhibitors, counter-screen for G6PDH-coupled screening assays, biochemical, Leuconostoc mesenteroides enzyme; glucose-6-phosphate dehydrogenase [Leuconostoc mesenteroides]; Purified L. mesenteroides G6PDH, diaphorase/resazurin coupled fluorescence, 45 min; inhibition, % at 5 µM; 0.12% of 200,000 active
Diaphorase act – compounds boosting diaphorase resazurin reduction – biochemical, uHTS, resorufin fluorescence, counter-screen for diaphorase-coupled primary assays, primary screen; Diaphorase/resazurin coupled assay, 16 min; hits give high values; 1 = vehicle wells, 0 = NADH-free wells; activation factor at 20 µM; 0.005% of 190,000 active;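 active = diaphorase activity raised at least twofold by the compound at 20 µM; inactive = activation factor below 2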
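Material: bacterial diaphorase enzyme (C. kluyveri); amount: enzyme 0.07 U/mL final; reagent: NADH substrate 0.114 mM plus resazurin dye 0.1 mM, final; doses: single compound dose of 20 µM, 1% DMSO final; timing: 16 min enzyme reaction, ambient temperature; measured by: fluorescence of resorufin, 544 nm excitation, 590 nm emission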
Of the large screens only hits and unclear results are named; the others gave an inactive call. An excerpt weighted towards active compounds, which were near 11% of everything screened. Cut-off read from the data, not from the text of the source, unless noted: active = inhibition above about 50%; inactive = the rest.

OCCC1CN(Cc2cccc(-c3ccco3)c2)CCN1Cc1ccsc1 (centres undefined)	L major viab 85 (no result: Diaphorase inh, Diaphorase act)
CCC(=O)OC1=C2C(=Nc3c(c(=O)n(C)c(=O)n3C)C2c2ccccc2)c2ccccc21 (centres undefined)	none (no result: WT yeast gro inh, Diaphorase inh, G6PDH CS, Diaphorase act)
Cc1ccc(S(=O)(=O)N(C)C)cc1NC(=O)COC(=O)c1ccc2c(c1)OCCO2	none
CCOC(=O)c1cnc2c(Cl)cc(Cl)cc2c1NCCOCCO	L major viab 96.3
FC(F)Oc1ccc(NC(=S)NCc2ccccc2)cc1Cl	WT yeast gro inh 58
CN(C)c1nc(NC(C)(C)C)nc(NC(C)(C)C)n1	L major viab 59.5
COc1ccc(OC)c(C2=Nn3c(nnc3-c3cccc(OC(C)C)c3)SC2)c1	none
COc1cc(C)c(S(=O)(=O)N2CCN=C2c2ccccc2)cc1C	L major viab 93.5
O=C(NCc1nc2ccccc2[nH]1)C1=C[C@@H](C2CCCCC2)C[C@@H](OCc2ccc(CO)cc2)O1	L major viab 74
C=CCC1(NC(C)c2ccccc2)CCCCC1 (centres undefined)	L major viab 56.6
CC(C)NC(=O)C(=O)NNC(=O)CCc1ccccc1	none
Cc1nc(SCC(=O)NC(C)c2ccccc2)c2oc3ccccc3c2n1 (centres undefined)	none
O=C(CCc1ccccc1)NCCCN1CCOCC1	none
COc1ccccc1NC(=O)Nc1ccc(Cl)c(S(=O)(=O)Nc2ccccc2OC)c1	L major viab 99
COc1ccccc1NC(=O)COc1cc(Br)c(CNCCCN2CCOCC2)cc1OC	L major viab 55
COc1ccc(OC)c(/C=N/NC(=O)CC2C(=O)NN=C2C)c1 (centres undefined)	none
COc1ccc(C)cc1S(=O)(=O)Nc1cccc(Cl)c1	L major viab 99
O=C(O)C1CCN(S(=O)(=O)/C=C/c2ccccc2)CC1	none
CCn1ncc(/C=N\NC(=O)c2csc3ccccc23)c1C	L major viab 62
Cc1ccc(C(=O)COC(=O)c2cccc(NC(=O)c3ccc([N+](=O)[O-])cc3[N+](=O)[O-])c2)cc1	L major viab 92
O=C(N/N=C/c1cccc([N+](=O)[O-])c1)c1cnccn1	none
CC(C)Oc1cccc(C(=O)C2CCCN(Cc3cnc(N4CCOCC4)s3)C2)c1 (centres undefined)	none
Cc1ccc(S(=O)(=O)N(C)C)cc1-n1c(SCC(=O)Nc2ccc(F)cc2)nc2ccccc2c1=O	none
C/C(=N\Nc1ccccn1)c1ccc(S(=O)(=O)NCc2ccco2)cc1	none
O=C(NNC(=S)NC(=O)c1cccnc1)c1ccc(Cl)cc1	none
COc1ccccc1N1CCN(C(=O)CCCN2C(=O)c3cccc4cccc(c34)C2=O)CC1	none
COc1ccc(NC(=S)N2CCN(Cc3ccccc3)CC2)cc1	none
Cc1cnc(NC(=O)c2c(O)c3cccc4c3n(c2=O)CCC4)s1	none
CC1CCCC(C)N1CCNC(=O)C1CCN(S(=O)(=O)N2CCCCC2)CC1 (centres undefined)	none
COc1ccc(-n2c3c(c(=O)[nH]c2=O)C(NC(=O)c2ccncc2)(C(F)(F)F)C(=O)N3)cc1 (centres undefined)	none
c1cc2cn[nH]c2cc1NC1CCCCCC1	Diaphorase inh 72
O=C(/C=C/c1ccc(Cl)cc1)NCCN1CCOCC1	none
CCC(=O)Nc1cccc(C(=O)/C=C/c2ccccc2)c1	L major viab 100
Cc1[nH]c2ccccc2c1SCC(=O)N1CCCCCC1	none
Cc1c(Cl)cccc1NC(=S)NCc1cccn1C	none
Cc1ccc2cccc(S(=O)(=O)Nc3ccc4c(c3)OCO4)c2n1	L major viab 95.6
Cc1ccc(S(=O)(=O)N/N=C\c2ccc(Cl)c([N+](=O)[O-])c2)cc1	none
CC(C)=CCN1CCN(Cc2cnc(-c3ccccc3)s2)CC1CCO (centres undefined)	none
Cc1nnsc1SCCNC(=O)c1ccc(F)cc1	none
COc1ccc(CNC(=O)CNS(=O)(=O)c2ccc(Cl)cc2)cc1	none
c1ccc(-c2nc(N3CCCCC3)nc3ccccc23)cc1	WT yeast gro inh 68
CCOc1ccc(C(C)(C)C)cc1S(=O)(=O)N1CC(C)OC(C)C1 (centres undefined)	L major viab 63.5
CCC(=O)/C=C1/Sc2ccc(OC)cc2N1CCO	none
COc1cc(OC)cc(-c2nc3ccccc3c(=O)n2OC(=O)c2ccc(Br)cc2)c1	L major viab 50
Cc1ccccc1OCC(=O)N/N=C/c1ccc([N+](=O)[O-])o1	L major viab 98
COc1cccc(N2CCN(CC(=O)Nc3ccc(SC(F)F)cc3)CC2)c1	WT yeast gro inh 63.0
CCOC(=O)c1c(C)n(C)c2ccc(OCC(N)=O)cc12	none
CC(C)Oc1cccc(C(=O)Nc2ccc(CN3CCOCC3)cc2)c1	L major viab 79
N#CCCn1cc(/C=C2\NC(=S)N(c3ccccc3)C2=O)c(-c2ccc(F)cc2)n1	Diaphorase inh 85
Cc1nc2ccc3nc(NC(=O)c4ccc5c(c4)OCCO5)sc3c2s1	none
O=C1c2cccc3c(N4CCCCC4)ccc(c23)C(=O)N1CCO	none
Fc1ccc(NC(=S)Nc2ccccc2N2CCOCC2)cc1Cl	WT yeast gro inh 61
Oc1[nH]c2c(Cl)cc(Cl)cc2c1N=NC(=S)NCC1CCCO1 (centres undefined)	L major viab 98
COc1ccc(/C=N/Nc2cc(C)nc(-n3nc(C)cc3C)n2)c(OC)c1	L major viab 99
CCOC(=O)c1sc2nc(C(C)C)c3c(c2c1N)CC(C)(C)OC3	Diaphorase inh 55
CCCSc1nc(NCc2ccco2)c2c3c(sc2n1)COC(C)(C)C3	WT yeast gro inh 70
Cc1ccccc1Cn1c(CN2CCc3ccccc3C2)nc2c1c(=O)n(C)c(=O)n2C	L major viab 81.1
CN(Cc1ccccc1)S(=O)(=O)c1ccc(C(=O)Nc2nnc(C3CC3)o2)cc1	WT yeast gro inh 74, L major viab 99
COc1cccc(CC2(CO)CCCN(Cc3cn(C)c4ccccc34)C2)c1 (centres undefined)	none
CC(C)c1ccc(NC(=O)C[n+]2ccn(C3=C([O-])c4ccccc4C3=O)c2)cc1	none
COCCCNC(=O)CNC(=S)N(Cc1ccccc1)Cc1cccnc1	none
CC1CCCCN1C(=O)c1ccc(NC(=O)c2ccccc2Cl)cc1 (centres undefined)	none
Cc1cc(C)cc(-n2c(C)cc(C(=S)N3CCOCC3)c2C)c1	L major viab 55.4
CCCCOC(=O)Nc1cccc(C(=O)OCC)c1	WT yeast gro inh 73
COc1ccc(-n2c(=S)[nH]c3c(oc4ccccc43)c2=O)cc1	Diaphorase inh 68
O=C(Nc1ccc(Cl)c(C(F)(F)F)c1)c1ccco1	WT yeast gro inh 72
CCOc1ccc(N2C(=O)CC(Sc3ccccc3C(=O)O)C2=O)c([N+](=O)[O-])c1 (centres undefined)	none
